The nature of data set [1]: Antiradiation evaluation test was carried out in mice and lethal dose for antiradiation effect at 800 rads was evaluated by the x-ray. The data set is classed as ADME, organism-based. The following applies: mouse, in vivo.
The subject of data set [2] is Mus musculus. Briefly: Antiradiation evaluation test was carried out in mice and percent of survival of animals after 30-day was determined at lowest dose of 150 mg/kg required for the highest survival rate. The data set is classed as functional. The following applies: 720 h.
The species entered for data set [3] is Mus musculus. As to the kind of experiment: Antiradiation evaluation test was carried out in mice and mean survival time(MST) for mice that died over a 30 day period was determined. The data set is classed as functional. In a few lines: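 Mice (strain "H", both sexes, 23-25 g, 20 per group) were given the drug as a methylcellulose/Tween-80 suspension and exposed to 800-rad X-rays at 96 rads/min alongside untreated controls. The value is the mean survival time of the mice that died within the 30-day observation period.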

Data set [4] has as its system Mus musculus. As to the kind of experiment: Antiradiation evaluation test was carried out in mice and percent of survival of animals after 30-day was determined at lowest dose of 250 mg/kg required for the highest survival rate. The data set is classed as functional. The following applies: 720 h.
Data set [5] has as its system Mus musculus. Briefly: Antiradiation evaluation test was carried out in mice and percent of survival of animals after 30-day was determined at lowest dose of 360 mg/kg required for the highest survival rate. The data set is classed as functional. The following applies: 720 h.
Data set [6] concerns Mus musculus. As to the kind of experiment: Antiradiation evaluation test was carried out in mice and percent of survival of animals after 30-day was determined at lowest dose of 210 mg/kg required for the highest survival rate. The data set is classed as functional. The following applies: 720 h.
Data set [7] deals with Mus musculus. As to the kind of experiment: Antiradiation evaluation test was carried out in mice and percent of survival of animals after 30-day was determined at lowest dose of 280 mg/kg required for the highest survival rate. The data set is classed as functional. The following applies: 720 h.
Data set [8] has as its system Mus musculus. Briefly: Antiradiation evaluation test was carried out in mice and percent of survival of animals after 30-day was determined at lowest dose of 340 mg/kg required for the highest survival rate. The data set is classed as functional. The conditions noted are these: 720 h.
Data set [9] relates to Mus musculus. Briefly: Antiradiation evaluation test was carried out in mice and percent of survival of animals after 30-day was determined at lowest dose of 125 mg/kg required for the highest survival rate. The data set is classed as functional. The following applies: 720 h.

As to `CCN(CC)C(=S)SC/C(=N\c1ccccc1)Nc1ccccc1`, the LD50 in data set [1] worked out at 840 mg/kg. In [2], this compound came in with a survival at 150 mg/kg of 5%. The MST in data set [3] stood at 8.1 days.

In [1], `CCN(CC)C(=S)SC/C(=N\c1ccc(C)cc1)Nc1ccc(OC)cc1` displayed an LD50 of 970 mg/kg. In [4], the survival at 250 mg/kg was 40%. Besides, the MST in data set [3] came out at 9.8 days.

On to `CCOc1ccc(/N=C(\CSC(=S)N(CC)CC)Nc2ccc(OCC)cc2)cc1`, for which the LD50 in data set [1] was found to be 1240 mg/kg. Further, the survival at 360 mg/kg in data set [5] was found to be 70%. In data set [3], the MST came to 13.5 days.

For the compound `CCOc1ccc(N/C(CSC(=S)N(CC)CC)=N/c2ccc(C)cc2)cc1`, the LD50 in data set [1] is 850 mg/kg. The compound further gave a survival at 210 mg/kg in data set [6] of 25%. The compound also displayed an MST in [3] of 10.5 days.

In the case of `CCN(CC)C(=S)SC/C(=N\c1ccc(C)cc1)Nc1ccc(C)cc1`, the LD50 in data set [1] turned out to be 970 mg/kg. In addition, the survival at 210 mg/kg in [6] is 0%. The compound also came in with an MST in data set [3] of 6.1 days.

In [1], `CCOc1ccc(N/C(CSC(=S)N(CC)CC)=N/c2ccc(OC)cc2)cc1` had an LD50 of 1270 mg/kg. This compound also came in with a survival at 280 mg/kg in [7] of 60%. In addition, the MST in data set [3] was determined as 13.5 days.

As for `CCN(CC)C(=S)SC/C(=N\c1ccc(OC)cc1)Nc1ccc(OC)cc1`, the LD50 in [1] was 1370 mg/kg. Moreover, the survival at 340 mg/kg in [8] came out at 60%. The same compound returned an MST in data set [3] of 14.3 days.

With `CCN(CC)C(=S)SC/C(=N\c1ccccc1)Nc1ccc(OC)cc1`, the LD50 in data set [1] came to 780 mg/kg. Moreover, in data set [2], the survival at 150 mg/kg was determined as 10%. This compound gave an MST in [3] of 10.8 days.

`CCN(CC)C(=S)SC/C(=N\c1ccccc1)Nc1ccc(C)cc1`: in data set [1], the LD50 was determined as 720 mg/kg. The compound further gave a survival at 125 mg/kg in data set [9] of 10%. For the same compound, the MST in data set [3] is 9.6 days.

In the case of `CCOc1ccc(N/C(CSC(=S)N(CC)CC)=N/c2ccccc2)cc1`, the LD50 in [1] came to 800 mg/kg. For the same compound, in [2], the survival at 150 mg/kg came out at 35%. The compound also displayed an MST in data set [3] of 9.1 days.

Broadly, the LD50 is the dose at which mortality reaches 50%.

Values taken from ChEMBL document CHEMBL1123723, “S-[(N,N'-diarylamidino)methyl] diethyldithiocarbamates and related amides as potential radioprotectants” (J Med Chem, 1987).
